The results in this text go back to ChEMBL document CHEMBL1152204, “Novel potent and highly selective human A(3) adenosine receptor antagonists belonging to the 4-amido-2-arylpyrazolo[3,4-c]quinoline series: molecular docking analysis and pharmacological studies” (Bioorg Med Chem, 2009).

pIC50, pKi: −log10 of the molar value.

Assay [1] has as its target T1, Adenosine receptor A3 (Rattus norvegicus) (UniProt P28647).
T1 sequence (whole entry): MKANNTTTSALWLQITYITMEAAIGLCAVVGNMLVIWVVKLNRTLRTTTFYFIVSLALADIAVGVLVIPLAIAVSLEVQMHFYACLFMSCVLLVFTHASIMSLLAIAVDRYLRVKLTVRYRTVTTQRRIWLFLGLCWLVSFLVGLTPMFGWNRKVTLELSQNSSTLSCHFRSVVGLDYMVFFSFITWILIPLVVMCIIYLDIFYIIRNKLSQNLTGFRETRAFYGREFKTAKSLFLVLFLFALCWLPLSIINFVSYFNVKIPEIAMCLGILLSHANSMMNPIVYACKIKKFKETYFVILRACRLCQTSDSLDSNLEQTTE
The assay can be described thus: Displacement of [125I]AB-MECA from rat adenosine A3 receptor expressed in HEK293 cells at 1 uM by scintillation counting. The class given is cell-based. The essentials: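 rA3-HEK293 membranes (10 µg protein) with 0.5 nM [125I]AB-MECA in Tris-HCl/MgCl2/EDTA buffer pH 7.4; 120 min at 25 °C; GF/B filtration and scintillation counting; percent inhibition at 1 µM test compound.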
On the technique in general: Displacement assays read how much labelled ligand stays bound in the presence of the test substance.

The target in assay [2] is T2, Adenosine receptor A3 (Homo sapiens, UniProt P0DMS8).
T2 sequence (P0DMS8 whole entry): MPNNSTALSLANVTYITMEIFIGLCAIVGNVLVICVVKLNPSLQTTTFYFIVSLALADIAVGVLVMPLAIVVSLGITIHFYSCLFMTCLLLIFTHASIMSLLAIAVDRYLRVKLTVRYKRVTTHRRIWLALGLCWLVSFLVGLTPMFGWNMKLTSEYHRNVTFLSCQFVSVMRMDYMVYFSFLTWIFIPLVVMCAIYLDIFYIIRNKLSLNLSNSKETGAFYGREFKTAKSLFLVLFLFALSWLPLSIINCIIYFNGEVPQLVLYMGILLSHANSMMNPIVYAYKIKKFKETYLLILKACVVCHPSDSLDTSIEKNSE
Kind of assay: (§1) Displacement of [125I]AB-MECA from human adenosine A3 receptor expressed in CHO cells by scintillation counting. The class given is cell-based. The essentials: (§2)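 hA3-CHO membranes (50 µg protein) with 0.5 nM [125I]AB-MECA in 50 mM Tris-HCl, 10 mM MgCl2, 1 mM EDTA, pH 7.4; six to eight ligand concentrations; 120 min at 4 °C. Nonspecific binding: 1 µM AB-MECA. GF/B filtration. Ki by Cheng–Prusoff, means of four assays in duplicate.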

Assay [3] addresses T3, Adenosine receptor A2a (Homo sapiens, UniProt P29274). Kind of assay: Displacement of [3H]ZM241385 from human adenosine A2A receptor expressed in CHO cells at 1 uM by scintillation counting. The class given is cell-based. Put shortly: (§3)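 hA2A-CHO membranes (50 µg protein) with 1 nM [³H]ZM241385 in 50 mM Tris-HCl, 10 mM MgCl2, pH 7.4; 60 min at 4 °C; nonspecific binding with 1 µM ZM241385. GF/B filtration. Ki from six to eight concentrations via Cheng–Prusoff; or % inhibition at 1 µM.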

The target of the next assay is T4, Adenosine receptor A1 (Homo sapiens, UniProt P30542).
T4 sequence (P30542 whole entry): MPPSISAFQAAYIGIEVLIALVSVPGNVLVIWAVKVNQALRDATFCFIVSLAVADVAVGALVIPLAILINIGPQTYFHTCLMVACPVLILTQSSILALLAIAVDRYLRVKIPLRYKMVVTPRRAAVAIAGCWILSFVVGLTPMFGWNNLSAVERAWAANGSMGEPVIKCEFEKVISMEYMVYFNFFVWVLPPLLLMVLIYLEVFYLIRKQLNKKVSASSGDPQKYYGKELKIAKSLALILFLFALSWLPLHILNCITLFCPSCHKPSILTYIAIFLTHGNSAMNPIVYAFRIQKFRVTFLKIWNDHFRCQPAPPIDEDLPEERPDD
Kind of assay: Displacement of [3H]DPCPX from human adenosine A1 receptor expressed in CHO cells by scintillation counting. The class given is cell-based. The essentials: (§4)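 hA1-CHO membranes (50 µg protein) with 1 nM [³H]DPCPX in 50 mM Tris-HCl pH 7.4, 120 min at 25 °C; nonspecific binding with 10 µM CHA. GF/B filtration. Ki from six to eight concentrations via Cheng–Prusoff (four duplicate assays); or % inhibition at 1 µM.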

Assay [4] concerns the target T2, Adenosine receptor A3. The assay can be described thus: Antagonist activity at human adenosine A3 receptor expressed in CHO cells assessed as inhibition of CI-IB-MECA-mediated inhibition of cAMP accumulation by competition protein binding assay. The class given is functional, cell-based. Put shortly:
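hA3-CHO cells (1 × 10⁶/assay) preincubated 10 min at 37 °C in buffered saline pH 7.4 with adenosine deaminase (2 IU/ml) and Ro 20-1724. cAMP inhibited by 100 nM Cl-IB-MECA; antagonist 1 nM–1 µM. TCA stop, ether extraction, cAMP by [³H]cAMP/adrenal binding-protein competition. IC50 as mean of four experiments.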
In general terms: Cyclic AMP is a second messenger, typically raised through Gs and lowered through Gi signalling.

The target in assay [5] is T5, Adenosine receptor A2b (Homo sapiens) (UniProt P29275).
T5 sequence (whole entry): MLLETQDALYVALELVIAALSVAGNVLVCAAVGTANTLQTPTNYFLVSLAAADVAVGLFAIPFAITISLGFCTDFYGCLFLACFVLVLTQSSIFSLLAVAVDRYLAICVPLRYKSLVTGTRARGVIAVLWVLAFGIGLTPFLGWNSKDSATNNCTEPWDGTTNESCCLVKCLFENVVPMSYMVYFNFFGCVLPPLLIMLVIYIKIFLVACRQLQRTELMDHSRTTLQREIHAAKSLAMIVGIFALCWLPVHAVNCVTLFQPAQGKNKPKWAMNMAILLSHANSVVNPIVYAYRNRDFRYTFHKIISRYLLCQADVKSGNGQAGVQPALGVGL
Kind of assay: Antagonist activity at human adenosine A2B receptor expressed in CHO cells assessed as inhibition of NECA-induced cAMP accumulation at 1 uM. The class given is functional, cell-based. The essentials: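 Whole hA2B-CHO cells (1 × 10⁶/assay) in buffered saline, pH 7.4, with 2 IU/ml adenosine deaminase and Ro 20-1724; preincubated 10 min at 37 °C. Stimulated with 200 nM NECA; compound at 1 µM. Stopped with cold 6% TCA, ether-extracted; cAMP by [³H]cAMP competition protein binding; % inhibition reported.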

Assay [6] has as its target T3, Adenosine receptor A2a. Kind of assay: Displacement of [3H]ZM241385 from human adenosine A2A receptor expressed in CHO cells by scintillation counting. The class given is cell-based. Put shortly: as §3
In assay [7] the target is T6, Adenosine receptor A1 (Homo sapiens) (UniProt P30542).
T6 sequence (whole entry): T4 sequence (P30542 whole entry)
The assay can be described thus: Displacement of [3H]DPCPX from human adenosine A1 receptor expressed in CHO cells at 1 uM by scintillation counting. The class given is cell-based. The essentials:
as §4

For assay [8], the target named is T7, Adenosine receptor A3 (Homo sapiens) (UniProt P0DMS8).
T7 sequence (whole entry): T2 sequence (P0DMS8 whole entry)
The description is as §1. The class given is cell-based. Also noted: concentration or dose not given beside the values. Particulars: concentration not given here. The essentials: as §2

T3 sequence (P29274 whole entry): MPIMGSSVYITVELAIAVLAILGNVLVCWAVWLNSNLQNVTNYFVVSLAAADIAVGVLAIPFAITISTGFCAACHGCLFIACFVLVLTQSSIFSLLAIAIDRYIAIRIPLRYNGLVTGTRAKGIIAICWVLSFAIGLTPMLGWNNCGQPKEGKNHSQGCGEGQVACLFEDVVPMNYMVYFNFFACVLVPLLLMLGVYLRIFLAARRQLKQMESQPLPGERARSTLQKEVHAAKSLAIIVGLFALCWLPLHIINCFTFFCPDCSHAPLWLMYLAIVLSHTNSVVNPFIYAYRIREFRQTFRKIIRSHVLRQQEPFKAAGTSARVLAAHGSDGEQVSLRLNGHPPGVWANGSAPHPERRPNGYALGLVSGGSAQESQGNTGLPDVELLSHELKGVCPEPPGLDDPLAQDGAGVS

For the molecule `Cc1ccc(C(=O)Nc2nc3ccccc3c3cn(-c4ccccc4)nc23)o1`, the inhibition in assay [1] was found to be 30%; on Adenosine receptor A2a [3] it was 10%; in [5], 5%. Besides, the pKi is 8.12 on Adenosine receptor A3 [2] and 6.30 at Adenosine receptor A1. In addition, on Adenosine receptor A3 [4], the pIC50 is 7.31.
For `Cc1cccc(-n2cc3c(n2)c(NC(=O)c2ccccc2)nc2ccccc23)c1`, on Adenosine receptor A2a [6], the negative-log Ki (pKi) is 5.54.
`O=C(c1cccc(C(F)(F)F)c1)N(C(=O)c1cccc(C(F)(F)F)c1)c1nc2ccccc2c2cn(-c3ccccc3)nc12`: the inhibition was 4% in assay [7], 24% in assay [8], 3% on Adenosine receptor A2a [3] and 6% in assay [5].
As for `O=c1[nH]c2ccccc2c2cn(-c3cccc(C(F)(F)F)c3)nc12`, the inhibition was 2% in assay [7], 4% in assay [8], 5% at Adenosine receptor A2a [3] and 3% in [5].
The like results for `O=C(c1ccc(C(F)(F)F)cc1)N(C(=O)c1ccc(C(F)(F)F)cc1)c1nc2ccccc2c2cn(-c3ccccc3)nc12` were, in that order, 17%, 29%, 1% and 1%.

The term inhibition denotes the relative decrease from the control value, in per cent. What is called pKi is −log10 of the Ki, conventionally taken in molar units. For orientation: pIC50 means the negative decadic logarithm of the IC50, by convention in mol/L.
